In ChEMBL document CHEMBL1132598, “Synthesis, corticotropin-releasing factor receptor binding affinity, and pharmacokinetic properties of triazolo-, imidazo-, and pyrrolopyrimidines and -pyridines” (J Med Chem, 1999):

Key:
[1] = The clearance was measured in dogs after intravenous administration of 1 mg/kg dose; type: ADME, organism-based, Canis lupus familiaris; set-up: dose 1 mg/kg, route intravenous; settings: dog, in vivo
In short: (§1)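 Dogs (n = 4–6) received 1 mg/kg iv in an ethanol/PEG-based cosolvent vehicle. Plasma was extracted liquid–liquid and quantified by LC/MS/MS. Clearance, steady-state volume and elimination half-life were derived from the concentration–time curves.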

Canis familiaris = experiment: The Plasma area under the compound concentration -time curve was measured in dogs after oral administration of 1 mg/kg dose; type: ADME, organism-based, Canis lupus familiaris; set-up: dose 1 mg/kg, route oral; settings: dog, in vivo
[2] = Oral bioavailability in dog (dose 1 mg/kg); type: ADME, organism-based, Canis lupus familiaris; settings: in vivo
[3] = Oral bioavailability in rat (dose 1 mg/kg); type: ADME, organism-based; settings: in vivo
In short: (§2)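 Rats were given a single 1 mg/kg oral dose, as a 0.25% methylcellulose suspension or as a solution in EtOH/PG (20:80). Animals were sacrificed at 30 min and 1, 2, 4, 8 and 16 h, with blood collected into EDTA. Plasma was separated by centrifugation and extracted liquid–liquid. Analysis was by LC/MS/MS. Each value is a single determination or the average of two.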

[4] = The Peak plasma concentration was measured in dogs after oral administration of 1 mg/kg dose; type: ADME, organism-based, Canis lupus familiaris; set-up: dose 1 mg/kg, route oral; settings: dog
[5] = The Peak plasma concentration was measured in rats after oral administration of 1 mg/kg dose; type: ADME, organism-based; set-up: dose 1 mg/kg, route oral; settings: rat; in short: as §2
[6] = The time reach to maximum Peak plasma concentration was measured in dogs after oral administration of 1 mg/kg dose; type: ADME, organism-based, Canis lupus familiaris; set-up: dose 1 mg/kg, route oral; settings: dog
[7] = The Elimination half-life was measured in dogs after intravenous administration of 1 mg/kg dose; type: ADME, organism-based, Canis lupus familiaris; set-up: dose 1 mg/kg, route intravenous; settings: dog, in vivo; in short: as §1
[8] = The volume of distribution at steady state was measured in dogs after intravenous administration of 1 mg/kg dose; type: ADME, organism-based, Canis lupus familiaris; set-up: dose 1 mg/kg, route intravenous; settings: dog, in vivo, read-out: Vss; in short: as §1
[9] = molecular target: T1, Corticotropin-releasing factor receptor 1 (Homo sapiens, UniProt P34998); experiment: Binding affinity to recombinant human Corticotropin releasing factor receptor 1 (hCRF1) expressed in 293EBNA cells; type: cell-based
T1 sequence (P34998 whole entry): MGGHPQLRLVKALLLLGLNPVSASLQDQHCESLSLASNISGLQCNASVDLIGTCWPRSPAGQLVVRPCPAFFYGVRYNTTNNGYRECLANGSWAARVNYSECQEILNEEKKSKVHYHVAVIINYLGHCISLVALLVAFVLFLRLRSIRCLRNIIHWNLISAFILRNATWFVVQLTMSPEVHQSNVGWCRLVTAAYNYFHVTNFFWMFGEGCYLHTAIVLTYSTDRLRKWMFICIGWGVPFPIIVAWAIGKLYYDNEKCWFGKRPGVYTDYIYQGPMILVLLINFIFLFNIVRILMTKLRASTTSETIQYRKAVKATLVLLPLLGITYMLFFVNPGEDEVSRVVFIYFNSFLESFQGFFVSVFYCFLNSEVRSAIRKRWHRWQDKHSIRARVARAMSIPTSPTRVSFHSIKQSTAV

Rattus norvegicus = experiment: The Plasma area under the compound concentration -time curve was measured in rats after oral administration of 1 mg/kg dose; type: ADME, organism-based; set-up: dose 1 mg/kg, route oral; settings: in vivo; in short: as §2
[10] = The Brain concentration compared to plasma concentration in rats at steady state after intravenous infusion; settings: rat, brain and plasma, read-out: B/P

| Structure (SMILES) | clearance [1] [L/h/kg] | AUC T (Canis familiaris) [nM·h] | bioavailability [2] [%] | bioavailability [3] [%] | Cmax [4] [µM] | Cmax [5] [µM] | Tmax [6] [h] | half-life [7] [h] | Vd [8] [L/kg] | Ki [9] [nM] | AUC T (Rattus norvegicus) [nM·h] | F [2] [%] | Kp [10] |
| --- | --- | --- | --- | --- | --- | --- | --- | --- | --- | --- | --- | --- | --- |
| CCCCN(CC)c1nc(C)nc2c1nnn2-c1ccc(C(C)C)cc1Br | 0.555 | 824 | 18.4 | 26.5 | 0.141 | 0.0492 | 1.25 | 26 | 7.54 | 7.5 | 471 |  |  |
| COCCN(CCOC)c1nc(C)nc2c1nnn2-c1ccc(C(C)C)cc1Br | 0.478 | 914 |  | 17 | 0.308 | 0.03 | 0.67 | 33.2 | 15.6 |  | 98 | 30.7 | 0.6 |
| CCC(COC)Nc1nc(C)nc2c1nnn2-c1ccc(C(C)C)cc1Br (stereo in doubt; 4x) | 0.443 | 3140 | 53.1 | 21 | 0.546 | 0.0307 | 0.5 | 19 | 10.1 | 6.1 | 146 |  | 0.6 |

Now from value to compound:

| clearance [1] [L/h/kg] | AUC T (Canis familiaris) [nM·h] | bioavailability [2] [%] | bioavailability [3] [%] | Cmax [4] [µM] | Cmax [5] [µM] | Tmax [6] [h] | half-life [7] [h] | Vd [8] [L/kg] | Ki [9] [nM] | AUC T (Rattus norvegicus) [nM·h] | F [2] [%] | Kp [10] | Structure (SMILES) |
| --- | --- | --- | --- | --- | --- | --- | --- | --- | --- | --- | --- | --- | --- |
|  |  |  | 6 |  | 0.0059 |  |  |  | 1.9 | 21 |  |  | CCC(COC)Oc1nc(C)nc2c1nnn2-c1ccc(C(C)C)cc1Br (stereo not given) |
| 0.523 | 366 | 7.3 | 15.5 | 0.039 | 0.0125 | 0.8 | 46.7 | 24.7 | 5 | 137 |  | 0.2 | COCCN(Cc1ccccc1)c1nc(C)nc2c1nnn2-c1ccc(C(C)C)cc1Br |
